Measurements published in ChEMBL document CHEMBL5380865, “Linearization of the Brevicidine and Laterocidine Lipopeptides Yields Analogues That Retain Full Antibacterial Activity” (J Med Chem, 2023).
Where a SMILES comes first, the peptide text is derived from it. Bridges are numbered along the chain shown (N, C = ends). [ ]: non-standard residue; d: D form. The star is where a group is joined. ξ: configuration not given here. Octanoyl(7-Me) = CC(C)CCCCCC(=O)*; Hexanoyl(4ξ-Me) = CCC(C)CCC(=O)*; dOrn = NCCC[C@@H](N)C(=O)O; Orn = NCCC[C@H](N)C(=O)O; Dap = NC[C@H](N)C(=O)O; Alloc = C=CCOC(=O)*; OAll = C=CCO*

Test: Hemolytic activity in sheep red blood cell assessed as hemolysis at 1 to 128 ug/ml incubated for 1 hrs relative to control
Assay type: toxicity, cell-based, Ovis aries, Erythrocyte
Conditions: sheep red blood cells (erythrocytes), at 1 to 128 µg/mL, dose 1-128 µg/ml, read-out: Activity
Procedure, shortened: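 Defibrinated sheep erythrocytes washed five times in PBS with 0.002% Tween20 and normalized so the Triton control reads 2.5–3.0 at 415 nm. Mixed 1:1 with compound serial dilutions (128–1 μg/mL) and incubated 1 h at 37 °C, 500 rpm. Supernatant A415 is background-corrected with buffer and expressed as percent of 0.1% Triton X-100 (final). Run in triplicate.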
`CCC(C)CCC(=O)N[C@H](CC(N)=O)C(=O)N[C@H](Cc1ccc(O)cc1)C(=O)N[C@H](Cc1c[nH]c2ccccc12)C(=O)N[C@H](CCCN)C(=O)N[C@@H](CCCN)C(=O)NCC(=O)N[C@H](CCCN)C(=O)N[C@@H](Cc1c[nH]c2ccccc12)C(N)=O` (stereo not given in full) ({Hexanoyl(4ξ-Me)}-[dN][dY][dW][dOrn][Orn]G[dOrn]W-NH2) showed a hemolysis at 1 h of less than 0.1%. `CCC(C)CCC(=O)N[C@H](CC(N)=O)C(=O)N[C@H](Cc1ccc(O)cc1)C(=O)N[C@H](Cc1c[nH]c2ccccc12)C(=O)N[C@H](CCCN)C(=O)N[C@@H](CCCN)C(=O)NCC(=O)N[C@H](CCCN)C(=O)N[C@@H](Cc1c[nH]c2ccccc12)C(=O)N[C@H](C(N)=O)[C@@H](C)O` (stereo not given in full) ({Hexanoyl(4ξ-Me)}-[dN][dY][dW][dOrn][Orn]G[dOrn]WT-NH2) gave a hemolysis at 1 h of less than 0.1%. `CCC(C)CCC(=O)N[C@H](CC(N)=O)C(=O)N[C@H](Cc1ccc(O)cc1)C(=O)N[C@H](Cc1c[nH]c2ccccc12)C(=O)N[C@H](CCCN)C(=O)N[C@@H](CCCN)C(=O)NCC(=O)N[C@H](CCCN)C(=O)N[C@@H](Cc1c[nH]c2ccccc12)C(=O)N[C@H](C(=O)N[C@H](C(N)=O)[C@@H](C)CC)[C@@H](C)O` (stereo not given in full) ({Hexanoyl(4ξ-Me)}-[dN][dY][dW][dOrn][Orn]G[dOrn]WTI-NH2) showed a hemolysis at 1 h of less than 0.1%. Molecule `CCC(C)CCC(=O)N[C@H](CC(N)=O)C(=O)N[C@H](Cc1ccc(O)cc1)C(=O)N[C@H](Cc1c[nH]c2ccccc12)C(=O)N[C@H](CCCN)C(=O)N[C@@H](CCCN)C(=O)NCC(=O)N[C@H](CCCN)C(=O)N[C@@H](Cc1c[nH]c2ccccc12)C(=O)N[C@H](C(=O)N[C@H](C(=O)NCC(=O)N[C@@H](CO)C(N)=O)[C@@H](C)CC)[C@@H](C)O` (stereo not given in full) ({Hexanoyl(4ξ-Me)}-[dN][dY][dW][dOrn][Orn]G[dOrn]WTIGS-NH2) has a hemolysis at 1 h of less than 0.1%. `CCC(C)CCC(=O)N[C@H](CC(N)=O)C(=O)N[C@H](Cc1ccc(O)cc1)C(=O)N[C@H](Cc1c[nH]c2ccccc12)C(=O)N[C@H](CCCN)C(=O)N[C@@H](CCCN)C(=O)NCC(=O)N[C@H](CCCN)C(=O)N[C@@H](Cc1c[nH]c2ccccc12)C(=O)N[C@H](C(=O)N[C@H](C(=O)NCC(=O)N[C@@H](CO)C(=O)O)[C@@H](C)CC)[C@@H](C)O` (stereo not given in full) ({Hexanoyl(4ξ-Me)}-[dN][dY][dW][dOrn][Orn]G[dOrn]WTIGS-OH) gave a hemolysis at 1 h of less than 0.1%. With `CCC(C)CCC(=O)N[C@H](CC(N)=O)C(=O)N[C@H](Cc1ccc(O)cc1)C(=O)N[C@H](Cc1c[nH]c2ccccc12)C(=O)N[C@H](CCCN)C(=O)N[C@@H](CCCN)C(=O)NCC(=O)N[C@H](CCCN)C(=O)N[C@@H](Cc1c[nH]c2ccccc12)C(=O)N[C@@H]1C(=O)N[C@@H]([C@@H](C)CC)C(=O)NCC(=O)N[C@@H](CO)C(=O)O[C@@H]1C` (stereo not given in full) ({Hexanoyl(4ξ-Me)}-[dN][dY][dW][dOrn][Orn]G[dOrn]WTIGS; ester 9-C) the hemolysis at 1 h was less than 0.1%. For `C=CCOC(=O)NC[C@H](NC(=O)[C@H](Cc1c[nH]c2ccccc12)NC(=O)[C@@H](CCCN)NC(=O)CNC(=O)[C@H](CCCN)NC(=O)[C@@H](CCCN)NC(=O)[C@@H](Cc1c[nH]c2ccccc12)NC(=O)[C@@H](Cc1ccc(O)cc1)NC(=O)[C@@H](CC(N)=O)NC(=O)CCC(C)CC)C(=O)N[C@H](C(=O)NCC(N)=O)[C@@H](C)CC` (stereo not given in full) ({Hexanoyl(4ξ-Me)}-[dN][dY][dW][dOrn][Orn]G[dOrn]W[Dap](Alloc)IG-NH2), the hemolysis at 1 h was less than 0.1%. Molecule `CC(C)CCCCCC(=O)N[C@H](CO)C(=O)N[C@H](Cc1ccc(O)cc1)C(=O)N[C@H](Cc1c[nH]c2ccccc12)C(=O)N[C@H](CCCN)C(=O)N[C@@H](CCCN)C(=O)NCC(=O)N[C@H](CCCN)C(=O)N[C@@H](Cc1c[nH]c2ccccc12)C(N)=O` ({Octanoyl(7-Me)}-[dS][dY][dW][dOrn][Orn]G[dOrn]W-NH2) has a hemolysis at 1 h of less than 0.1%. Molecule `C=CCOC(=O)CC[C@H](NC(=O)[C@H](Cc1c[nH]c2ccccc12)NC(=O)[C@@H](CCCN)NC(=O)CNC(=O)[C@H](CCCN)NC(=O)[C@@H](CCCN)NC(=O)[C@@H](Cc1c[nH]c2ccccc12)NC(=O)[C@@H](Cc1ccc(O)cc1)NC(=O)[C@@H](CO)NC(=O)CCCCCC(C)C)C(=O)N[C@H](C(=O)N[C@@H](CC(N)=O)C(=O)NCC(=O)NCC(N)=O)[C@@H](C)CC` ({Octanoyl(7-Me)}-[dS][dY][dW][dOrn][Orn]G[dOrn]WE(OAll)INGG-NH2) has a hemolysis at 1 h of less than 0.1%. `CC[C@H](C)[C@H](NC(=O)[C@H](Cc1ccccc1)NC(=O)[C@H](Cc1c[nH]c2ccccc12)NC(=O)[C@@H](CCCN)NC(=O)CNC(=O)[C@H](CCCN)NC(=O)[C@@H](CCCN)NC(=O)[C@@H](Cc1c[nH]c2ccccc12)NC(=O)[C@@H](Cc1ccc(O)cc1)NC(=O)[C@@H](CO)NC(=O)CCCCCC(C)C)C(=O)N[C@@H](CC(N)=O)C(=O)NCC(=O)NCC(N)=O` ({Octanoyl(7-Me)}-[dS][dY][dW][dOrn][Orn]G[dOrn]WFINGG-NH2) showed a hemolysis at 1 h of 0.6%. Molecule `CC[C@H](C)[C@H](NC(=O)[C@H](CC(C)C)NC(=O)[C@H](Cc1c[nH]c2ccccc12)NC(=O)[C@@H](CCCN)NC(=O)CNC(=O)[C@H](CCCN)NC(=O)[C@@H](CCCN)NC(=O)[C@@H](Cc1c[nH]c2ccccc12)NC(=O)[C@@H](Cc1ccc(O)cc1)NC(=O)[C@@H](CO)NC(=O)CCCCCC(C)C)C(=O)N[C@@H](CC(N)=O)C(=O)NCC(=O)NCC(N)=O` ({Octanoyl(7-Me)}-[dS][dY][dW][dOrn][Orn]G[dOrn]WLINGG-NH2) has a hemolysis at 1 h of less than 0.1%. Work on `CC[C@H](C)[C@H](NC(=O)[C@H](CC(N)=O)NC(=O)[C@H](Cc1c[nH]c2ccccc12)NC(=O)[C@@H](CCCN)NC(=O)CNC(=O)[C@H](CCCN)NC(=O)[C@@H](CCCN)NC(=O)[C@@H](Cc1c[nH]c2ccccc12)NC(=O)[C@@H](Cc1ccc(O)cc1)NC(=O)[C@@H](CO)NC(=O)CCCCCC(C)C)C(=O)N[C@@H](CC(N)=O)C(=O)NCC(=O)NCC(N)=O` ({Octanoyl(7-Me)}-[dS][dY][dW][dOrn][Orn]G[dOrn]WNINGG-NH2) yielded a hemolysis at 1 h of less than 0.1%. Work on `CC[C@H](C)[C@H](NC(=O)[C@H](CO)NC(=O)[C@H](Cc1c[nH]c2ccccc12)NC(=O)[C@@H](CCCN)NC(=O)CNC(=O)[C@H](CCCN)NC(=O)[C@@H](CCCN)NC(=O)[C@@H](Cc1c[nH]c2ccccc12)NC(=O)[C@@H](Cc1ccc(O)cc1)NC(=O)[C@@H](CO)NC(=O)CCCCCC(C)C)C(=O)N[C@@H](CC(N)=O)C(=O)NCC(=O)NCC(N)=O` ({Octanoyl(7-Me)}-[dS][dY][dW][dOrn][Orn]G[dOrn]WSINGG-NH2) yielded a hemolysis at 1 h of less than 0.1%. `CC[C@H](C)[C@H](NC(=O)[C@@H](NC(=O)[C@H](Cc1c[nH]c2ccccc12)NC(=O)[C@@H](CCCN)NC(=O)CNC(=O)[C@H](CCCN)NC(=O)[C@@H](CCCN)NC(=O)[C@@H](Cc1c[nH]c2ccccc12)NC(=O)[C@@H](Cc1ccc(O)cc1)NC(=O)[C@@H](CO)NC(=O)CCCCCC(C)C)[C@@H](C)O)C(=O)N[C@@H](CC(N)=O)C(=O)NCC(N)=O` ({Octanoyl(7-Me)}-[dS][dY][dW][dOrn][Orn]G[dOrn]WTING-NH2) gave a hemolysis at 1 h of less than 0.1%. In the case of `CC[C@H](C)[C@H](NC(=O)[C@@H](NC(=O)[C@H](Cc1c[nH]c2ccccc12)NC(=O)[C@@H](CCCN)NC(=O)CNC(=O)[C@H](CCCN)NC(=O)[C@@H](CCCN)NC(=O)[C@@H](Cc1c[nH]c2ccccc12)NC(=O)[C@@H](Cc1ccc(O)cc1)NC(=O)[C@@H](CO)NC(=O)CCCCCC(C)C)[C@@H](C)O)C(=O)N[C@@H](CC(N)=O)C(=O)NCC(=O)NCC(N)=O` ({Octanoyl(7-Me)}-[dS][dY][dW][dOrn][Orn]G[dOrn]WTINGG-NH2), the hemolysis at 1 h is reported as less than 0.1%.
